Test results: ChEMBL document CHEMBL1123771, “Synthesis and structure-activity relationships of potent new angiotensin converting enzyme inhibitors containing saturated bicyclic amino acids” (J Med Chem, 1987)

Columns and labels:
[1] = molecular target: T1, Angiotensin-converting enzyme (Rattus norvegicus, UniProt P47820); assay: Inhibition of rat Angiotensin I converting enzyme (ACE), using Hip-Gly-Gly as synthetic substrate.
T1 sequence (P47820 whole entry): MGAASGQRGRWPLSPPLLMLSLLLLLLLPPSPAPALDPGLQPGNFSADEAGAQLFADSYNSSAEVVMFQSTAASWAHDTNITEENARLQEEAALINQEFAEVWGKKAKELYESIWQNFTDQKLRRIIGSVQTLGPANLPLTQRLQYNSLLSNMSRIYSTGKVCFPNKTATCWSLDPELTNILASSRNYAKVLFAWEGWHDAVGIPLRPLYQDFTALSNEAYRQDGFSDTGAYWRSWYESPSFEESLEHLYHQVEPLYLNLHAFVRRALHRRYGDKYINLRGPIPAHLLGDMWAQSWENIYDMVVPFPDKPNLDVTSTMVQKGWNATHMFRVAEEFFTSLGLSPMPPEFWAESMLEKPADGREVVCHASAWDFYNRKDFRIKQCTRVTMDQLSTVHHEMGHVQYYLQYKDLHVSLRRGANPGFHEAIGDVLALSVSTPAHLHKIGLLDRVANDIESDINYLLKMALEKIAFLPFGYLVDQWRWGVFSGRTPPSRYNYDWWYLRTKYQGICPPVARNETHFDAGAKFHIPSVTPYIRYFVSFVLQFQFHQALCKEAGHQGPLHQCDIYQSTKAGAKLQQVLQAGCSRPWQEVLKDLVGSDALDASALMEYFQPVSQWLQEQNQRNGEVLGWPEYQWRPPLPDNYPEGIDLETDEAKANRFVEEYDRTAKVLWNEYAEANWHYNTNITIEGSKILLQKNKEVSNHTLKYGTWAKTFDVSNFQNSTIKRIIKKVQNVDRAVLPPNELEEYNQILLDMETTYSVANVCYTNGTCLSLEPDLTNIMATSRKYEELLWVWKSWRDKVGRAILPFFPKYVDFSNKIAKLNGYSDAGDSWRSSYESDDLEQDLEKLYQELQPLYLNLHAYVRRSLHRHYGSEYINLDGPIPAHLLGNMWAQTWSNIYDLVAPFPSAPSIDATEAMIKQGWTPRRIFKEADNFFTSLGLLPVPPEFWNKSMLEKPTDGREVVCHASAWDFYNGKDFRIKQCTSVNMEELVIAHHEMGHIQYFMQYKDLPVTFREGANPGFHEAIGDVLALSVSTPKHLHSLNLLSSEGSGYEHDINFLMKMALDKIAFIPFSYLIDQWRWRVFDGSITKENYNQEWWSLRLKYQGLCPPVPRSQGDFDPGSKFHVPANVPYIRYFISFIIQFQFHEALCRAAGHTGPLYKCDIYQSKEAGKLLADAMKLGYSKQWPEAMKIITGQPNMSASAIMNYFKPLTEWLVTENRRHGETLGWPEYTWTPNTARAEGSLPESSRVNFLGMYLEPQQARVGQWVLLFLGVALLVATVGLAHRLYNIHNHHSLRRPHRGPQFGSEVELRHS
In short: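 Radioassay of converting-enzyme activity with Hip-Gly-Gly as substrate; compounds dissolved at 2–5 mg/mL in Me2SO, then diluted to test concentrations in pH 8 buffer (0.05 M Hepes, 0.1 M NaCl, 0.6 M Na2SO4).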

Rattus norvegicus [2] = assay: Mean aortic base line blood pressure in conscious renal 2-kidney/1-clip goldblatt hypertensive rat at a dose 30 mg/kg administered orally; format: functional, Artery; conditions: route oral
Rattus norvegicus [3] = assay: Maximum change in mean aortic blood pressure in conscious renal 2-kidney/1-clip goldblatt hypertensive rat at a dose 30 mg/kg administered orally at 8h; 3 animals tested; format: functional, Artery; conditions: route oral
In short: (§1)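 Male Sprague–Dawley rats made hypertensive at 4 weeks old by silver clip (0.2-mm gap) on left renal artery, contralateral kidney intact; 4–8 weeks development, cannulated (280–320 g), only mean aortic pressure >160 mmHg used. Oral dosing; 1-min running-average aortic pressure and heart rate logged every 30 min; maximum change from base line, mean ± SEM.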

Rattus norvegicus [4] = assay: Maximum change in mean aortic blood pressure in conscious renal 2-kidney/1-clip goldblatt hypertensive rat at a dose 30 mg/kg administered orally at 6 h; 3 animals tested; format: functional, Artery; conditions: route oral; in short: as §1
Rattus norvegicus [5] = assay: Maximum change in mean aortic blood pressure in conscious renal 2-kidney/1-clip goldblatt hypertensive rat at a dose 30 mg/kg administered orally at 5h; 4 animals tested; format: functional, Artery; conditions: route oral
In short: (§2)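 Male Sprague–Dawley rats, 4 weeks old, given a silver clip (0.2-mm gap) on the left renal artery with the other kidney intact. Hypertension developed over 4–8 weeks, then rats (280–320 g) were aortic-cannulated; only those with mean pressure >160 mmHg were used. Oral dosing. One-minute running averages were logged every 30 min. Results are mean ± 1 SEM, from 3–5 rats.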

Rattus norvegicus [6] = assay: Maximum change in mean aortic blood pressure in conscious renal 2-kidney/1-clip goldblatt hypertensive rat at a dose 30 mg/kg administered orally at 8h; 4 animals tested; format: functional, Artery; conditions: route oral; in short: as §2
Rattus norvegicus [7] = assay: Maximum change in mean aortic blood pressure in conscious renal 2-kidney/1-clip goldblatt hypertensive rat at a dose 30 mg/kg administered orally at 6 h; 4 animals tested; format: functional, Artery; conditions: route oral
Rattus norvegicus [8] = assay: Mean aortic base line blood pressure in conscious renal 2-kidney/1-clip goldblatt hypertensive rat at a dose 10 mg/kg administered orally; format: functional, Artery; conditions: route oral; in short: as §2
Rattus norvegicus [9] = assay: Mean aortic base line blood pressure in conscious renal 2-kidney/1-clip goldblatt hypertensive rat at a dose 0.3 mg/kg administered orally; format: functional, Artery; conditions: route oral
Rattus norvegicus [10] = assay: Mean aortic base line blood pressure in conscious renal 2-kidney/1-clip goldblatt hypertensive rat at a dose 3.0 mg/kg administered orally; format: functional, Artery; conditions: route oral
Rattus norvegicus [11] = assay: Maximum change in mean aortic blood pressure in conscious renal 2-kidney/1-clip goldblatt hypertensive rat at a dose 3 mg/kg administered orally at 5h; 4 animals tested; format: functional, Artery; conditions: route oral; in short: as §2
Rattus norvegicus [12] = assay: Maximum change in mean aortic blood pressure in conscious renal 2-kidney/1-clip goldblatt hypertensive rat at a dose 1.0 mg/kg administered orally at 8h; 4 animals tested; format: functional, Artery; conditions: route oral; in short: as §2
Rattus norvegicus [13] = assay: Maximum change in mean aortic blood pressure in conscious renal 2-kidney/1-clip goldblatt hypertensive rat at a dose 0.3 mg/kg administered orally at 5h; 4 animals tested; format: functional, Artery; conditions: route oral; in short: as §2
Rattus norvegicus [14] = assay: Mean aortic base line blood pressure in conscious renal 2-kidney/1-clip goldblatt hypertensive rat at a dose 1.0 mg/kg administered orally; format: functional, Artery; conditions: route oral; in short: as §2
Rattus norvegicus [15] = assay: Maximum change in mean aortic blood pressure in conscious renal 2-kidney/1-clip goldblatt hypertensive rat at a dose 10 mg/kg administered orally at 4 hr; 4 animals tested; format: functional, Artery; conditions: route oral; in short: as §2
Rattus norvegicus [16] = assay: Maximum change in mean aortic blood pressure in conscious renal 2-kidney/1-clip goldblatt hypertensive rat at a dose 3 mg/kg administered orally at 8h; 5 animals tested; format: functional, Artery; conditions: route oral; in short: as §2
Rattus norvegicus [17] = assay: Maximum change in mean aortic blood pressure in conscious renal 2-kidney/1-clip goldblatt hypertensive rat at a dose 10 mg/kg administered orally at 3 hr; 5 animals tested; format: functional, Artery; conditions: route oral; in short: as §2
Rattus norvegicus [18] = assay: Maximum change in mean aortic blood pressure in conscious renal 2-kidney/1-clip goldblatt hypertensive rat at a dose 30 mg/kg administered orally at 5h; 5 animals tested; format: functional, Artery; conditions: route oral; in short: as §2
Rattus norvegicus [19] = assay: Mean aortic base line blood pressure in conscious renal 2-kidney/1-clip goldblatt hypertensive rat at a dose 3 mg/kg administered orally; format: functional, Artery; conditions: route oral; in short: as §2
Rattus norvegicus [20] = assay: Maximum change in mean aortic blood pressure in conscious renal 2-kidney/1-clip goldblatt hypertensive rat at a dose 0.1 mg/kg administered orally at 10h; 4 animals tested; format: functional, Artery; conditions: route oral; in short: as §2
Rattus norvegicus [21] = assay: Maximum change in mean aortic blood pressure in conscious renal 2-kidney/1-clip goldblatt hypertensive rat at a dose 1.0 mg/kg administered orally at 3 hr; 4 animals tested; format: functional, Artery; conditions: route oral; in short: as §2
Rattus norvegicus [22] = assay: Mean aortic base line blood pressure in conscious renal 2-kidney/1-clip goldblatt hypertensive rat at a dose 0.1 mg/kg administered orally; format: functional, Artery; conditions: route oral; in short: as §2
Rattus norvegicus [23] = assay: Maximum change in mean aortic blood pressure in conscious renal 2-kidney/1-clip goldblatt hypertensive rat at a dose 3 mg/kg administered orally at 6 h; 4 animals tested; format: functional, Artery; conditions: route oral

O=C(O)[C@@H]1CCCN1C(=O)CCS
IC50 [1]: 820 nM

CC(CS)C(=O)N1C(=O)CCC1C(=O)O (stereo not given)
IC50 [1]: 9.3 nM | Mean aortic blood pressure (Rattus norvegicus [2]): 185 mmHg | Mean aortic blood pressure (Rattus norvegicus [3]): -48 mmHg

CC(=O)SCC(C)C(=O)N1C(=O)C2CCCCC2C1C(=O)O (stereo not given)
IC50 [1]: 300 nM

C1CCC(NC2CCCCC2)CC1.CC(CS)C(=O)N1C(=O)C2CCCCC2C1C(=O)O (stereo not given)
Mean aortic blood pressure (Rattus norvegicus [2]): 192 mmHg | Mean aortic blood pressure (Rattus norvegicus [3]): -100 mmHg

C1CCC(NC2CCCCC2)CC1.O=C(O)C1C2CCCCC2C(=O)N1C(=O)CCS (stereo not given)
Mean aortic blood pressure (Rattus norvegicus [2]): 205 mmHg | Mean aortic blood pressure (Rattus norvegicus [3]): -57 mmHg

C1CCC(NC2CCCCC2)CC1.O=C(O)C1C2CCCCC2CN1C(=O)CCS (stereo not given)
Mean aortic blood pressure (Rattus norvegicus [2]): 184 mmHg | Mean aortic blood pressure (Rattus norvegicus [4]): -76 mmHg

O=C(O)C1Cc2ccccc2N1C(=O)CCS (stereo not given)
IC50 [1]: 140 nM

O=C(O)[C@@H]1CCC(=O)N1C(=O)CCS
IC50 [1]: 960 nM

C[C@H](N[C@@H](CCc1ccccc1)C(=O)O)C(=O)N1[C@H](C(=O)O)C[C@@H]2CCCC[C@@H]21
Mean aortic blood pressure (Rattus norvegicus [2]): 198 mmHg | Mean aortic blood pressure (Rattus norvegicus [5]): -104 mmHg

O=C(NC(Cc1ccccc1)C(=O)CCC(=O)N1C(C(=O)O)CC2CCCCC21)c1ccccc1 (stereo not given)
IC50 [1]: 11 nM | Mean aortic blood pressure (Rattus norvegicus [2]): 169 mmHg | Mean aortic blood pressure (Rattus norvegicus [6]): -27 mmHg

CCOC(=O)C(CCc1ccccc1)N1C(=O)C2CC3CCCCC3N2C(=O)C1C (stereo not given)
IC50 [1]: > 100000 nM

O=C1SCCC(=O)N2C1CC1CCCCC12 (stereo not given)
IC50 [1]: 7 nM

CC(CSC(=O)c1ccccc1)C(=O)N1[C@H](C(=O)O)C[C@@H]2CCCC[C@@H]21 (stereo not given in full)
IC50 [1]: 540 nM

CC(CS)C(=O)N1CC2CCCCC2C1C(=O)O (stereo not given)
Mean aortic blood pressure (Rattus norvegicus [2]): 152 mmHg | Mean aortic blood pressure (Rattus norvegicus [7]): -50 mmHg

CCOC(=O)C(CCc1ccccc1)NC(C)C(=O)N1C(=O)CCC1C(=O)O (stereo not given)
IC50 [1]: 63 nM

CCOC(=O)[C@H](CCc1ccccc1)N[C@@H](C)C(=O)N1CCC[C@H]1C(=O)O
Mean aortic blood pressure (Rattus norvegicus [8]): 199 mmHg | Mean aortic blood pressure (Rattus norvegicus [9]): 201 mmHg | Mean aortic blood pressure (Rattus norvegicus [10]): 200 mmHg | Mean aortic blood pressure (Rattus norvegicus [11]): -56 mmHg | Mean aortic blood pressure (Rattus norvegicus [12]): -24 mmHg | Mean aortic blood pressure (Rattus norvegicus [13]): -39 mmHg | Mean aortic blood pressure (Rattus norvegicus [14]): 175 mmHg | Mean aortic blood pressure (Rattus norvegicus [15]): -56 mmHg

C[C@H](CS)C(=O)N1c2ccccc2C[C@H]1C(=O)O
IC50 [1]: 3.7 nM

CC(=O)SCCC(=O)N1[C@H](C(=O)O)C[C@@H]2CCCC[C@@H]21 (stereo in doubt; 8a)
IC50 [1]: 560 nM

O=C(O)[C@@H]1C[C@@H]2CCCC[C@@H]2N1C(=O)CCS (stereo in doubt; 8b)
Mean aortic blood pressure (Rattus norvegicus [16]): -73 mmHg | Mean aortic blood pressure (Rattus norvegicus [8]): 198 mmHg | Mean aortic blood pressure (Rattus norvegicus [17]): -89 mmHg | IC50 [1]: 13 nM | Mean aortic blood pressure (Rattus norvegicus [2]): 198 mmHg | Mean aortic blood pressure (Rattus norvegicus [18]): -91 mmHg | Mean aortic blood pressure (Rattus norvegicus [19]): 198 mmHg

CC(=O)SCCC(=O)N1[C@H](C(=O)O)C[C@@H]2CCCC[C@@H]21 (stereo in doubt; 8c)
IC50 [1]: 480 nM

O=C(O)[C@@H]1C[C@@H]2CCCC[C@@H]2N1C(=O)CCS (stereo in doubt; 8d)
IC50 [1]: 6.4 nM

CC(=O)SCC(C)C(=O)N1[C@H](C(=O)O)C[C@@H]2CCCC[C@@H]21 (stereo in doubt; 9a)
IC50 [1]: 160 nM

CC(=O)SCC(C)C(=O)N1[C@H](C(=O)O)C[C@@H]2CCCC[C@@H]21 (stereo in doubt; 9b)
IC50 [1]: 35000 nM

CC(CS)C(=O)N1[C@H](C(=O)O)C[C@@H]2CCCC[C@@H]21 (stereo in doubt; 9d)
IC50 [1]: 1100 nM

CC(CS)C(=O)N1[C@H](C(=O)O)C[C@@H]2CCCC[C@@H]21 (stereo in doubt; 9f)
IC50 [1]: 5.2 nM | Mean aortic blood pressure (Rattus norvegicus [2]; 30 mg/kg): 193 mmHg | Mean aortic blood pressure (Rattus norvegicus [4]): -72 mmHg

CCOC(=O)C(CCc1ccccc1)NC(C)C(=O)N1[C@H](C(=O)O)C[C@@H]2CCCC[C@@H]21.Cl (stereo in doubt; 11a)
Mean aortic blood pressure (Rattus norvegicus [20]): -52 mmHg | Mean aortic blood pressure (Rattus norvegicus [8]): 197 mmHg | Mean aortic blood pressure (Rattus norvegicus [9]): 191 mmHg | Mean aortic blood pressure (Rattus norvegicus [21]): -72 mmHg | Mean aortic blood pressure (Rattus norvegicus [2]): 185 mmHg | Mean aortic blood pressure (Rattus norvegicus [22]): 185 mmHg | Mean aortic blood pressure (Rattus norvegicus [13]): -73 mmHg | Mean aortic blood pressure (Rattus norvegicus [14]): 190 mmHg | Mean aortic blood pressure (Rattus norvegicus [7]): -102 mmHg

CCOC(=O)C(CCc1ccccc1)NC(C)C(=O)N1[C@H](C(=O)O)C[C@@H]2CCCC[C@@H]21.Cl (stereo in doubt; 17a)
Mean aortic blood pressure (Rattus norvegicus [19]): 199 mmHg | Mean aortic blood pressure (Rattus norvegicus [23]): -87 mmHg
